Data: ChEMBL document CHEMBL1156478, “Loss of huntingtin function complemented by small molecules acting as repressor element 1/neuron restrictive silencer element silencer modulators” (J Biol Chem, 2007)
Calls of active or inactive are those of the source. No cut-off for these calls is given here.

Tests used:
ST14A [1] = experiment: Induction of REST/NRSF-coupled repression of luciferase tagged rat RE1/NRSE BDNF promoter activity expressed in ST14A cells at 10 nM assessed as increase in luciferase activity; type: cell-based
Method in brief: (§1)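 ST14A rat neural cells stably carrying RE1/NRSE(BDNF)-luciferase reporter (DiaNRSE-Luc8 clone), grown in DMEM/10% heat-inactivated FBS at 33 °C, 5% CO2. Compounds from 10 mM DMSO stocks added to cells plated the day before; 72 h exposure in 96-well format, triplicate. Firefly luciferase read after luciferin, expressed as RLU per µg protein (BCA) relative to untreated cells.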

ST14A [2] = experiment: […] of REST/NRSF-coupled repression of luciferase tagged rat RE1/NRSE BDNF promoter activity expressed in ST14A cells at 25 nM assessed as increase in luciferase activity; type: cell-based; settings: TDE = time-dependent effect
neural = experiment: Increase in BDNF protein expression in neural cells overexpressing huntingtin mutant gene after 72 hrs by ELISA relative to control; type: functional, cell-based
Method in brief: (§2)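 BDNF protein after 72 h compound exposure: lysis in Tris-HCl pH 7.5, 150 mM NaCl, 1% Triton X-100, 10% glycerol, EDTA/EGTA, protease inhibitors; homogenized, sonicated, centrifuged 15 min at 4 °C; supernatant assayed by BDNF immunoassay, normalized to BCA total protein; fold over untreated cells.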

ST14A [3] = experiment: Increase in REST/NRSF mRNA expression in rat ST14A cells after 72 hrs by RT-PCR relative to control; type: functional, cell-based
Method in brief: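 REST/NRSF transcript by SYBR Green real-time PCR after 72 h exposure: 95 °C 3 min, then 45 × (95 °C 30 s, 60 °C 30 s, 72 °C 30 s), melt curve 55–94 °C; normalized to β-actin, fold over untreated; triplicate reactions.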

ST14A [4] = experiment: […] of REST/NRSF-coupled repression of luciferase tagged rat RE1/NRSE BDNF promoter activity expressed in ST14A cells at 75 nM assessed as increase in luciferase activity; type: cell-based
Method in brief: (§3)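 Stable ST14A clone carrying RE1/NRSE(BDNF)-firefly luciferase, selected for DN:REST responsiveness; cells in 96 wells exposed after adhesion to compounds (DMSO, 10 mM stock) in triplicate, 72 h; luciferin added, luminescence expressed as RLU per µg protein (BCA), relative to untreated; EC50 from dose–response.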

ST14A [5] = experiment: Increase in RE1/NRSE promoter regulated synapsin I mRNA expression in rat ST14A cells at 200 nM after 72 hrs by RT-PCR relative to control; type: functional, cell-based
Method in brief: (§4)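 72 h exposure; SYBR Green real-time PCR for synapsin I and M4: 95 °C 3 min, then 40 × (95 °C 30 s, 58 °C 30 s, 72 °C 30 s), melt curve 55–94 °C; normalized to β-actin, fold over untreated; triplicate reactions.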

[6] = (§5) […] of REST/NRSF-coupled repression of luciferase tagged rat RE1/NRSE BDNF promoter activity expressed in ST14A cells assessed as increase in luciferase activity; type: cell-based; method in brief: as §3
ST14A [7] = experiment: as §5; type: cell-based; method in brief: as §3
ST14A [8] = experiment: Increase in RE1/NRSE promoter regulated muscarinic M4 receptor mRNA expression in rat ST14A cells at 200 nM after 72 hrs by RT-PCR relative to control; type: functional, cell-based; method in brief: as §4
ST14A [9] = experiment: Increase in BDNF mRNA expression in rat ST14A cells expressing RE1/NRSE BDNF promoter after 72 hrs by RT-PCR relative to control; type: functional, cell-based
Method in brief: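 Cells treated 72 h; total RNA (1 µg) reverse transcribed, three independent reactions per RNA stock, triplicate SYBR Green real-time PCR with 25 ng cDNA, 0.2 µM primers; BDNF cycling 95 °C 10 min then 40 × (95 °C 10 s, 56 °C 10 s, 72 °C 20 s), melt-curve check; normalized to β-actin, fold over untreated; three independent experiments.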

STHdhQ11/HdhQ11 [10] = experiment: Effect on REST/NRSF translocation in mouse STHdhQ11/HdhQ11 cells expressing homozygous mutant huntingtin gene
ST14A [11] = experiment: Increase in E2F1 mRNA expression in rat ST14A cells after 72 hrs by RT-PCR relative to control; type: functional, cell-based
Method in brief: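 E2F1 SYBR Green real-time PCR after 72 h exposure: 95 °C 10 min, then 40 × (95 °C 15 s, 60 °C 1 min), fluorescence read at 60 °C, melt curve 55–94 °C; normalized to β-actin, fold over untreated cells; triplicate reactions.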

ST14A [12] = experiment: Increase in BDNF protein expression in rat ST14A cells expressing RE1/NRSE BDNF promoter after 72 hrs by ELISA relative to control; type: functional, cell-based; method in brief: as §2
[13] = Increase in BDNF protein expression in […]/HdhQ11 cells expressing homozygous mutant huntingtin gene at 200 nM after 72 hrs by ELISA relative to control; type: functional; method in brief: as §2
[14] = Increase in BDNF protein expression in […]/HdhQ11 cells expressing homozygous mutant huntingtin gene at 50 nM after 72 hrs by ELISA relative to control; type: functional; method in brief: as §2
ST14A [15] = experiment: Induction of REST/NRSF-coupled repression of luciferase tagged rat RE1/NRSE BDNF promoter activity expressed in ST14A cells at 5 nM assessed as increase in luciferase activity; type: cell-based; method in brief: as §1
STHdhQ11/HdhQ11 [16] = experiment: Increase in cell viability of stress-exposed […]/HdhQ11 cells expressing homozygous mutant huntingtin gene at 25 nM after 48 hrs by MTT assay; type: functional, cell-based
Method in brief: (§6)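 Cells plated at 80,000/well in triplicate, 24 h at 33 °C, washed, switched to serum-deprived medium at 37 °C as stress, with or without compound; MTT read 48 h after treatment, formazan at 560 nm after 1 h at 37 °C; three independent experiments.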

Mus musculus = species on record: Mus musculus; experiment: Effect on cell proliferation of stress-exposed mouse STHdhQ11/HdhQ11 cells expressing homozygous mutant huntingtin gene assessed as BrdUrd incorporation
[17] = Increase in cell viability of stress-exposed […]/HdhQ11 cells expressing homozygous mutant huntingtin gene at 50 nM after 48 hrs by MTT assay; type: functional; method in brief: as §6

Structure (SMILES)	Activity (neural)	Activity (ST14A [3])	Activity (ST14A [4])	Activity (ST14A [5])	EC50 [6]	Activity (ST14A [8])	Activity (ST14A [9])	Activity (STHdhQ11/HdhQ11 [10])	Activity (ST14A [11])	Activity (ST14A [12])	other results
CN[C@@H]1C[C@H]2O[C@@](C)([C@@H]1OC)n1c3ccccc3c3c4c(c5c6ccccc6n2c5c31)C(=O)NC4	–	–	–	–	–	–	–	–	–	–	Activity (ST14A [1]): inactive
COc1ccc(Nc2nc(-c3c(C)nc4cc(C)ccn34)cs2)cc1	Active	inactive	Active	Active	12 nM	Active	Dose-dependent effect	inactive	inactive	Dose-dependent effect	Activity (ST14A [2]): tde; Activity (ST14A [7]): Dose-dependent effect; fold change (FC) [13]: 2
CC(/C=C/C(=O)NO)=C\[C@@H](C)C(=O)c1ccc(N(C)C)cc1	–	–	Active	–	–	–	–	–	–	–	Activity (ST14A [7]): Dose-dependent effect
Cc1nc2ncccn2c1-c1csc(Nc2ccc(N(C)C)cc2)n1	Active	inactive	Active	Active	20 nM	Active	Dose-dependent effect	inactive	inactive	Dose-dependent effect	fold change (FC) [14]: 1.6
O=C(CCCCCCC(=O)Nc1ccccc1)NO	–	Active	–	–	–	–	–	–	Active	–	–
O=C(O)CC[N+](=O)[O-]	–	–	–	–	–	–	–	–	–	–	Activity (ST14A [15]): inactive; Activity (ST14A [1]): inactive
Cc1ccn2c(-c3csc(Nc4ccc(N(C)C)cc4)n3)c(C)nc2c1	Active	inactive	Active	Active	20 nM	Active	Dose-dependent effect	inactive	inactive	Dose-dependent effect	Activity (STHdhQ11/HdhQ11 [16]): Active; Activity (Mus musculus): inactive; Activity [17]: 17%; fold change (FC) [13]: 2
